Laboratory results: the EternaBench riboswitch data

Tested on: MS2 coat protein
Experiment: apparent Kd, MS2 coat protein; higher = weaker binding; RNA-MaP array; FMN 200 µM where present
Procedure, shortened: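 Apparent Kd: the median of filtered binding-curve fits from single clusters. Designs were transcribed on Illumina sequencing-chip clusters by stalled E. coli RNA polymerase and titrated with SNAP-549-labelled MS2 coat protein from 0.7 or 1.5 nM, doubling to 3 µM, in 100 mM Tris-HCl pH 7.5, 80 mM KCl, 4 mM MgCl2, BSA, DTT, yeast tRNA and Tween-20. Each series ran without and then with constant ligand, and green signal was normalised to red-channel RNA signal and control-cluster median Fmax.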

[1] = designed as: OFF switch for flavin mononucleotide, no ligand
[2] = ligand present: flavin mononucleotide, designed as: OFF switch for flavin mononucleotide
[3] = designed as: ON switch for flavin mononucleotide, no ligand
[4] = ligand present: flavin mononucleotide, designed as: ON switch for flavin mononucleotide

Row | Sequence | apparent Kd [1] [nM] | apparent Kd [2] [nM] | apparent Kd [3] [nM] | apparent Kd [4] [nM]
1 | UCGUAUAAGGGCAUUACACAUGAGGAUCACCCAUGUACGUUAGAGGAUAUGCAUUCCAGUCGAACGUAGAAGGCUAGAGAAGGG | 118 | 117 |  | 
2 | GACAUGUGAGGAUAUCUGAUGUCUAACUUCGGUUAGACAUCAGAGAAGGCACAUGAGGAUCACCCAUGUCUGUC | 194 | 232 |  | 
3 | UAUUAACACGAAGGAUAUGGUUACAUGAGGAUCACCCAUGUAUGUAUAUUGAUCCAGAUUUUUGACCAGAAGGUCGUGAGUAAA | 108 | 285 |  | 
4 | GUUUUUCCUCAUGUACAUGAGGAACAUGAGGAUCACCCAUGUAGAAGGAAUUUUUUUAAGUUUAGUUAGGAUAUACAUAUAUUU | 72.9 | 64.5 |  | 
5 | AACAGCUCGUCAGGAUAUACAAUACUGCUUCGGCAGUAUGAUAAGAUAACAUGAGGAUCACCCAUGUAGAAGGGACGAGCUGAA | 6.23 | 7.47 |  | 
6 | CGCUACGUUUCGUAGCAGUGUCAUCGAGAAGGCCCUGACAUGAGGAUCACCCAUGUAAAAGUUCAGGAGGAUAUCGAUGAUACA |  |  | 4.83 | 4.95
7 | GCUGCAUAGGCAGGAUAUGCAACAAUGAGAAUAAAAUAUAACUCAUUGACAUGAGGAUCACCCAUGUAGAAGGGCCUGUGCAGU | 19 | 18.2 |  | 
8 | UCAUUAGCGGGCGGGUCGGUUGGACAUGAGGAUCACCCAUGUAGAAGGACCGGUGGACUCCGGCGGUAGGAUAUACAUUUGGUG | 22 | 30.7 |  | 
9 | UUAUACUGAGAGAAGGUUCAAACUACAUAUUGCAUACAUGAGGAUCACCCAUGUUGGUGAAUAAGAAAGGAUAUUUUACUAUAU | 44 | 32.4 |  | 
10 | AAUAUAGAGCUGGACUCAAAAUAAACAUGAGGAUCACCCAUGUAGGAUAUCAGCACGAUAAGUGCUGAGAAGGACAUCCAGCUC | 15.4 | 14.2 |  | 
11 | AGAAAACAUGAGGAUCACCCAUGUCAGGAUAUCCUGCGGCGAUACAAGCCACGUUGUCGGAGAAGGGACAGGGA | 58 | 89.7 |  | 
12 | CCCGCGAUGUCAGGAUAUAGUCGGAGGUGCAGACUAGAAGGGACAUGAGGAUCACCCAUGUGCGUGAAAAUUUAAAACCUAAAU | 39.3 | 119 |  | 
13 | GGAUGACAUAGUCAUCAGUAACGAACAUGAGGAUCACCCAUGUAGGAUAUGCUACUCAACGAGUAGCAGAAGGACAUGUGUCUU | 27.4 | 135 |  | 
14 | AUGCUAUUAGGAUAUACAUGAGGAUCACCCAUGUCGCUCGAUCGACGGCUAAGACUAUGUAGAAGGGAUUACGU | 95.7 | 94.4 |  | 
15 | CCUCCACAUGAGGAUCACCCAUGUCAGGAUAUCGUGUGUUUUUUUUCGGUCUUUCGUGCGAGAAGGGACGUCUG | 27.4 | 29.9 |  | 
16 | CAGUACUGAGGAUAUACAUGAGGAUCACCCAUGUGUCCUAGCUAGGAUACUAGCAUUAGUAGAAGGCAGUACUG | 18 | 213 |  | 
17 | AGUCGGAGCAGAGGAUAUUACAUGAGGAUCACCCAUGUAAAUGGAAUAAGCUGGAAACAGCAAUGUAAGAAGGCUGCUCCGACA | 67.4 | 540 |  | 
18 | UGUUAAAUUGAUCCUGCAAGUACAUGAGGAUCACCCAUGUGCUAGGAUAUCGCGCAGCUAAAGACCGAGAAGGAGCACAAUGUA | 39.2 | 97.7 |  | 
19 | GGGUACAUCGGAGGAUAUCAUGUAAAUACAUGAGGAUCACCCAUGUCGAUGGAGACAUCGGAGAUUGAGAAGGCCUAUGUACCG |  |  | 194 | 9.34
20 | UACAGACAUGAGGAUCACCCAUGUGAGGAUAUCGAUAACGAUAAAAUAAUAUAAACAACGAGAAGGCACAGCAU | 34.3 | 40.3 |  | 
21 | AGUCUGAGAGGAUAUACAAGGGAAAAAAAAGUAAGAUCCCUACAUGAGGAUCACCCAUGUAGAAGGCUCUGACA | 98 | 43.8 |  | 
22 | UGCAUGCUAGGAUAUACGGGACAUUAGGGUUCGUUGUGUGGACAUGAGGAUCACCCAUGUAGAAGGAGCGUGCU | 85.6 | 243 |  | 
23 | ACUUUAACUCGACAUGAGGAUCACCCAUGUCCUAGUACUACACAGGAUAUCUCGGACUCCUCGUGAGAGAAGGGUGAGCACUAA |  |  | 395 | 587
24 | ACGGUGGUCACAGGAUAUCCGGCCCGCGUGGCCGGAGAAGGGUGACUCAGAACCACAUGAGGAUCACCCAUGUGCCUUGCCGUA |  |  | 102 | 35.5

Row | Sequence | apparent Kd [1] [nM] | apparent Kd [2] [nM] | apparent Kd [3] [nM] | apparent Kd [4] [nM]
25 | GCUGCGCGAGGAUAUGCGGUUCGCGCGGUGGCCCGUGGCGGACAUGAGGAUCACCCAUGUAGAAGGCGUGCGGG | 11.1 | 12.1 |  | 
26 | AUGAAAGUAACGCAGGAUAUCCAGGAUACAACAUGAGGAUCACCCAUGUACAUACGAACGUAUAAGGAGAAGGGUGGAUGAUCUUC |  |  | 173 | 342
27 | UUAUUUAUACAAGGAUAUCAGUUAGUUACAAUUCCUACAUGAGGAUCACCCAUGUUUUUUUUUUUUGAGAAGGUGUAUUGUCUG |  |  | 45.2 | 52.9
28 | AAUUCGUCAGGAUAUGCAUGUAGUUGCUACAUUUCGCCGUUGCAGAAGGGACAUGAGGAUCACCCAUGUAAGUC | 33.1 | 34.2 |  | 
29 | ACGUUAAUUCGAGGAUAUCGGUGAUUUAUAUUACGAGAAGGCGAUAAUUGUGAUAAACUUAUAGACAUGAGGAUCACCCAUGUA |  |  | 42.7 | 38.8
30 | AACAUACUAUACAUGAGGAUCACCCAUGUUUGGGCACUGUACAGAAGGCACGGGCAAAUGCGAGGUGAGGAUAUGUAGUUAGUG |  |  | 64.8 | 18.8
31 | CGCACUAUACAUGAGGAUCACCCAUGUUAACAUGAGCUAUUCAGAAGGCAUAAUUAGAGAAUAAAUGAGGAUAUGAUUAGUGCG |  |  | 34.7 | 18.8
32 | AGUGCUAGAGGAUAUGCAGUGGCGUUCUGUAUUCACAGCUCACAUGAGGAUCACCCAUGUAGAAGGCUAGCUAC | 23.6 | 106 |  | 
33 | AAACAUGUCCGAGGAUAUCUGGAAACAUUUUCAAGAGAAGGCGGACAUGAGGAUCACCCAUGUCUCUCCUCAUCAAAUCCAAUU | 8.37 | 51.1 |  | 
34 | GUACAUGAGGAUCACCCAUGUAAAUGGGUAAAUAUAGAACGUAGAAGGAUGUAUUUACACAUGACAUAGGAUAUACUAUAUAGU | 93.8 | 73.9 |  | 
35 | GCCAGUUAUGUAGGAUAUGCGCGGCGAGCCUGAGCAGAAGGACAUGAGGAUCACCCAUGUGUUGCGGUUUGAGUACUAAUCGCU | 31.5 | 171 |  | 
36 | CAAGGCUUCACAGGAUAUAUUGAUGACAUGAGGAUCACCCAUGUACCGGCAGUAGAAGGGUGAACGCUCGUGGCCACGUGCGUG |  |  | 130 | 35.6
37 | CACCGUUACAGAGGAUAUCUUACAUGAGGAUCACCCAUGUAAUAAAUGAGAAUUUCGGAUGUAUGAGAGAAGGCUGGAAUCGGC | 23.2 | 22 |  | 
38 | AGGAAACAUGAGGAUCACCCAUGUAAAGAUGGGCGAGGAUAUCGAAAGAAAAGAAAGAAACGAGAAGGCGCAAAAG |  |  | 305 | 72.1
39 | CAGAUUUGCUAGAAGGGUGACAUGAGGAUCACCCAUGUGCGGGCAGUCCUAUCUUCAUGCCCGCCACAGGAUAUAGCAAUUCUC |  |  | 24.1 | 49
40 | ACACAUGAGGAUCACCCAUGUAGCUGGCAUCUGCGCCAGCCACAGGAUAUACGGCAACACAAACCGUAGAAGGGUGAUAAACAC |  |  | 59.5 | 35.5
41 | AAAAUCAAUAGAGGAUAUUCAUACACUACAUACGGAGAAGGCUAACAAUCAUGAGGACAUGAGGAUCACCCAUGUUGUGACCAU |  |  | 25.9 | 17.1
42 | GGUACCAUCGCAGGAUAUGGUAUCCUUUGGGUACCAGAAGGGUGAUAACAUGAGGAUCACCCAUGUGGUACCGGGCGUGAGCCC |  |  | 29 | 970
43 | UGCAUACAUGAGGAUCACCCAUGUCAACUUAGUCGAGGAUAUGGGCAGCCCUGAGGCGAACCAGAAGGCGAAUUGU |  |  | 73.5 | 26.4
44 | CGCGAACAGGUUAACAUGAGGAUCACCCAUGUGGACUCAUGGUAGGAUAUCGGGAAGGAGGAAACCGAGAAGGGCCGGUGAGCC |  |  | 324 | 107
45 | UAAAAGCGGAAGGAUAUGUGUCUAAAGUCUGUAGCAGAAGGUCCGACAUGAGGAUCACCCAUGUGACCUGGUGC | 11.1 | 13.9 |  | 
46 | CGUCUGUGAGGAUAUGGUGUCGUUUACAUGAGGAUCACCCAUGUUUCAUGGGACUAGAGACUAGAAGGUACUGACG | 314 | 413 |  | 
47 | UGUUGGAGCGAGAAGGGACGAUGGGAAGCUGUAGGCUGGCACUGUAGACAUGAGGAUCACCCAUGUCAGGAUAUUGCCGAACUA | 5.83 | 7.71 |  | 
48 | GUACUACAUGAGGAUCACCCAUGUGAGGAUAUGCGAAUUUCAUCAAAAGAUGAAAUUUGCAGAAGGCACUGUAC | 46.7 | 34 |  | 
